Test results published in ChEMBL document CHEMBL1828575, “Design, synthesis and antiproliferative activities of biarylolefins based on polyhydroxylated and carbohydrate scaffolds” (Eur J Med Chem, 2011).
Activity calls are given as the source filed them. No cut-off for these calls is given here.

What was measured:
[1] = Cytotoxicity against human HL60R cells at 10^-5 M after 72 hrs by MTS assay; format: functional, HL-60; settings: read-out: GI
Procedure, shortened: (§1)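 Cells grown in RPMI with 10% fetal calf serum, penicillin, streptomycin and fungizone under 5% CO₂. Plated in 96-well plates and dosed 24 h later with compound in DMSO (1% final DMSO; controls got DMSO alone). After 72 h, MTS was added for 3 h at 37 °C and A490 read. Inhibition = (1 − OD treated/OD control) × 100, in triplicate.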

PC-3 [2] = assay: Cytotoxicity against human PC3 cells at 10^-5 M after 72 hrs by MTS assay; format: functional; settings: PC-3, 72 h, read-out: GI
Procedure, shortened: (§2)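 Preliminary screen at 10^-5 and 10^-6 M. Cells were grown in RPMI with 10% fetal calf serum plus penicillin, streptomycin and fungizone under 5% CO₂, plated in 96-well plates, and dosed 24 h later from DMSO stocks (1% DMSO final, same in controls). After 72 h, MTS was added for 3 h at 37 °C and absorbance read at 490 nm. Inhibition was calculated as (1 − OD treated/OD control) × 100, in triplicate.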

HT-29 [3] = assay: Cytotoxicity against human HT-29 cells at 10^-5 M after 72 hrs by MTS assay; format: functional; settings: HT-29, 72 h, read-out: GI; procedure, shortened: as §1
MCF7 [4] = assay: Cytotoxicity against human MCF7 cells at 10^-5 M after 72 hrs by MTS assay; format: functional; settings: MCF7, 72 h, read-out: GI
HL-60 [5] = assay: Cytotoxicity against human HL60 cells at 10^-5 M after 72 hrs by MTS assay; format: functional; settings: HL-60, 72 h, read-out: GI; procedure, shortened: as §1
OVCAR-8 [6] = assay: Antiproliferative activity against human OVCAR8 cells after 72 hrs by MTS assay; format: functional, cell-based; settings: OVCAR-8, 72 h
Procedure, shortened: (§3)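 Cell lines grown in RPMI with 10% fetal calf serum plus penicillin, streptomycin and fungizone under 5% CO2. Compounds in DMSO (1% final; controls got DMSO alone) were added 24 h after plating. After 72 h exposure, MTS was added for 3 h at 37 °C and A490 read. Inhibition = (1 − OD treated/OD control)×100, in triplicate. IC50s came from separate duplicate dose-response experiments.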

OVCAR-8 [7] = assay: Cytotoxicity against human OVCAR8 cells at 10^-6 M after 72 hrs by MTS assay; format: functional; settings: OVCAR-8, 72 h, read-out: GI; procedure, shortened: as §2
PC-3 [8] = assay: Antiproliferative activity against human PC3 cells after 72 hrs by MTS assay; format: functional, cell-based; settings: PC-3, 72 h; procedure, shortened: as §3
HL-60 [9] = assay: Cytotoxicity against human HL60 cells at 10^-6 M after 72 hrs by MTS assay; format: functional; settings: HL-60, 72 h, read-out: GI; procedure, shortened: as §1
[10] = Cytotoxicity against human MDA231 cells at 10^-5 M after 72 hrs by MTS assay; format: functional; settings: MDA-MB-231, 72 h, read-out: GI; procedure, shortened: as §2
Ovis aries [11] = species: Ovis aries; assay: Inhibition of sheep brain tubulin polymerization at 10 uM
Procedure, shortened: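 Microtubule protein from sheep brain, purified by two assembly/disassembly cycles (37 °C/0 °C), in 100 mM MES pH 6.6, 1 mM EGTA, 0.5 mM MgCl₂. Compounds in DMSO were tested at a single concentration, with incubation at 37 °C for 10 min and then 0 °C for 5 min before measuring assembly rate, following a modified Guénard protocol.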

SK-OV-3 [12] = assay: Cytotoxicity against human SKOV3 cells at 10^-5 M after 72 hrs by MTS assay; format: functional; settings: SK-OV-3, 72 h, read-out: GI; procedure, shortened: as §2
PC-3 [13] = assay: Cytotoxicity against human PC3 cells at 10^-6 M after 72 hrs by MTS assay; format: functional; settings: PC-3, 72 h, read-out: GI; procedure, shortened: as §2
[14] = Antiproliferative activity against human MDA231 cells after 72 hrs by MTS assay; format: functional, cell-based; settings: MDA-MB-231, 72 h; procedure, shortened: as §3
HCT-15 [15] = assay: Cytotoxicity against human HCT15 cells at 10^-6 M after 72 hrs by MTS assay; format: functional; settings: HCT-15, 72 h, read-out: GI; procedure, shortened: as §1
K562 [16] = assay: Antiproliferative activity against human K562 cells after 72 hrs by MTS assay; format: functional, cell-based; settings: K562, 72 h; procedure, shortened: as §3
SF-268 [17] = assay: Antiproliferative activity against human SF268 cells after 72 hrs by MTS assay; format: functional, cell-based; settings: SF-268, 72 h; procedure, shortened: as §3
A549 [18] = assay: Cytotoxicity against human A549 cells at 10^-6 M after 72 hrs by MTS assay; format: functional; settings: A549, 72 h, read-out: GI; procedure, shortened: as §1
MIA PaCa-2 [19] = assay: Cytotoxicity against human MIAPaCa2 cells at 10^-5 M after 72 hrs by MTS assay; format: functional; settings: MIA PaCa-2, 72 h, read-out: GI
HL-60 [20] = assay: Antiproliferative activity against human HL60 cells after 72 hrs by MTS assay; format: functional, cell-based; settings: HL-60, 72 h; procedure, shortened: as §3
SF-268 [21] = assay: Cytotoxicity against human SF268 cells at 10^-6 M after 72 hrs by MTS assay; format: functional; settings: SF-268, 72 h, read-out: GI; procedure, shortened: as §2
HCT-116 [22] = assay: Cytotoxicity against human HCT116 cells at 10^-6 M after 72 hrs by MTS assay; format: functional; settings: HCT-116, 72 h, read-out: GI; procedure, shortened: as §1
OVCAR-8 [23] = assay: Cytotoxicity against human OVCAR8 cells at 10^-5 M after 72 hrs by MTS assay; format: functional; settings: OVCAR-8, 72 h, read-out: GI; procedure, shortened: as §2
SK-OV-3 [24] = assay: Antiproliferative activity against human SKOV3 cells after 72 hrs by MTS assay; format: functional, cell-based; settings: SK-OV-3, 72 h; procedure, shortened: as §3
HCT-15 [25] = assay: Antiproliferative activity against human HCT15 cells after 72 hrs by MTS assay; format: functional, cell-based; settings: HCT-15, 72 h; procedure, shortened: as §3
HT-29 [26] = assay: Cytotoxicity against human HT-29 cells at 10^-6 M after 72 hrs by MTS assay; format: functional; settings: HT-29, 72 h, read-out: GI; procedure, shortened: as §1
A549 [27] = assay: Cytotoxicity against human A549 cells at 10^-5 M after 72 hrs by MTS assay; format: functional; settings: A549, 72 h, read-out: GI; procedure, shortened: as §1
[28] = Cytotoxicity against human HL60R cells at 10^-6 M after 72 hrs by MTS assay; format: functional; settings: read-out: GI; procedure, shortened: as §1
MIA PaCa-2 [29] = assay: Cytotoxicity against human MIAPaCa2 cells at 10^-6 M after 72 hrs by MTS assay; format: functional; settings: MIA PaCa-2, 72 h, read-out: GI
K562 [30] = assay: Cytotoxicity against human K562 cells at 10^-6 M after 72 hrs by MTS assay; format: functional; settings: K562, 72 h, read-out: GI; procedure, shortened: as §1
HCT-116 [31] = assay: Cytotoxicity against human HCT116 cells at 10^-5 M after 72 hrs by MTS assay; format: functional; settings: HCT-116, 72 h, read-out: GI; procedure, shortened: as §1
[32] = Antiproliferative activity against human HL60R cells after 72 hrs by MTS assay; format: functional, cell-based
SF-268 [33] = assay: Cytotoxicity against human SF268 cells at 10^-5 M after 72 hrs by MTS assay; format: functional; settings: SF-268, 72 h, read-out: GI; procedure, shortened: as §2
[34] = Cytotoxicity against human MDA231 cells at 10^-6 M after 72 hrs by MTS assay; format: functional; settings: MDA-MB-231, 72 h, read-out: GI; procedure, shortened: as §2
K562 [35] = assay: Cytotoxicity against human K562 cells at 10^-5 M after 72 hrs by MTS assay; format: functional; settings: K562, 72 h, read-out: GI; procedure, shortened: as §1
SK-OV-3 [36] = assay: Cytotoxicity against human SKOV3 cells at 10^-6 M after 72 hrs by MTS assay; format: functional; settings: SK-OV-3, 72 h, read-out: GI; procedure, shortened: as §2
MCF7 [37] = assay: Cytotoxicity against human MCF7 cells at 10^-6 M after 72 hrs by MTS assay; format: functional; settings: MCF7, 72 h, read-out: GI
HCT-15 [38] = assay: Cytotoxicity against human HCT15 cells at 10^-5 M after 72 hrs by MTS assay; format: functional; settings: HCT-15, 72 h, read-out: GI; procedure, shortened: as §1
Ovis aries [39] = species: Ovis aries; assay: Inhibition of sheep brain tubulin polymerization at 17 uM
[40] = Inhibition of sheep brain tubulin polymerization; set-up: species or system Ovis aries

| Compound | inhibition of growth at 10 µM [1] [%] | inhibition of growth at 10 µM (PC-3 [2]) [%] | inhibition of growth at 10 µM (HT-29 [3]) [%] | inhibition of growth at 10 µM (MCF7 [4]) [%] | inhibition of growth at 10 µM (HL-60 [5]) [%] | IC50 (OVCAR-8 [6]) [nM] | inhibition of growth at 1 µM (OVCAR-8 [7]) [%] | IC50 (PC-3 [8]) [nM] | inhibition of growth at 1 µM (HL-60 [9]) [%] | inhibition of growth at 10 µM [10] [%] | tubulin polymerization inhibition call (active/not active) (Ovis aries [11]) | inhibition of growth at 10 µM (SK-OV-3 [12]) [%] | inhibition of growth at 1 µM (PC-3 [13]) [%] | IC50 [14] [nM] | inhibition of growth at 1 µM (HCT-15 [15]) [%] | IC50 (K562 [16]) [nM] | IC50 (SF-268 [17]) [nM] | inhibition of growth at 1 µM (A549 [18]) [%] | inhibition of growth at 10 µM (MIA PaCa-2 [19]) [%] | IC50 (HL-60 [20]) [nM] | further results |
| --- | --- | --- | --- | --- | --- | --- | --- | --- | --- | --- | --- | --- | --- | --- | --- | --- | --- | --- | --- | --- | --- |
| COc1ccc(C(=C(COC(C)=O)COC(C)=O)c2cc(OC)c(OC)c(OC)c2)cc1O | 90 | 78 | 63 | 34 | 74 | 1900 | 0 | 270 | 15 | 75 | inactive | 84 | 14 | 1030 | 18 | 180 | 970 | 1 | 51 | 680 | inhibition of growth at 1 µM (SF-268 [21]): 16%; inhibition of growth at 1 µM (HCT-116 [22]): 0%; inhibition of growth at 10 µM (OVCAR-8 [23]): 94%; IC50 (SK-OV-3 [24]): 70 nM; IC50 (HCT-15 [25]): 680 nM; inhibition of growth at 1 µM (HT-29 [26]): 0%; inhibition of growth at 10 µM (A549 [27]): 67%; inhibition of growth at 1 µM [28]: 1%; inhibition of growth at 1 µM (MIA PaCa-2 [29]): 0%; inhibition of growth at 1 µM (K562 [30]): 25%; inhibition of growth at 10 µM (HCT-116 [31]): 59%; IC50 [32]: 2720 nM; inhibition of growth at 10 µM (SF-268 [33]): 71%; inhibition of growth at 1 µM [34]: 0%; inhibition of growth at 10 µM (K562 [35]): 78%; inhibition of growth at 1 µM (SK-OV-3 [36]): 71%; inhibition of growth at 1 µM (MCF7 [37]): 5%; inhibition of growth at 10 µM (HCT-15 [38]): 77% |
| COc1ccc(C(=C(CO)CO)c2cc(OC)c(OC)c(OC)c2)cc1O | – | – | – | – | – | – | – | – | – | – | inactive | – | – | – | – | – | – | – | – | – | inhibition (Ovis aries [39]): Active |
| COc1ccc(C(=O)c2cc(OC)c(OC)c(OC)c2)cc1O [PHENSTATIN] | – | – | – | – | – | – | – | – | – | – | Active | – | – | – | – | – | – | – | – | – | IC50 [40]: 7900 nM |
| COc1cc(C(=C(CO)CO)c2ccc3ccccc3c2)cc(OC)c1OC | 89 | 75 | 71 | 51 | 75 | 4470 | 0 | 760 | 17 | 88 | inactive | 64 | 10 | 810 | 19 | 170 | 1250 | 3 | 54 | 780 | inhibition of growth at 1 µM (SF-268 [21]): 14%; inhibition of growth at 1 µM (HCT-116 [22]): 0%; inhibition of growth at 10 µM (OVCAR-8 [23]): 67%; IC50 (SK-OV-3 [24]): 6840 nM; IC50 (HCT-15 [25]): 390 nM; inhibition of growth at 1 µM (HT-29 [26]): 0%; inhibition of growth at 10 µM (A549 [27]): 67%; inhibition of growth at 1 µM [28]: 11%; inhibition of growth at 1 µM (MIA PaCa-2 [29]): 0%; inhibition of growth at 1 µM (K562 [30]): 24%; inhibition of growth at 10 µM (HCT-116 [31]): 68%; IC50 [32]: 1680 nM; inhibition of growth at 10 µM (SF-268 [33]): 85%; inhibition of growth at 1 µM [34]: 5%; inhibition of growth at 10 µM (K562 [35]): 83%; inhibition of growth at 1 µM (SK-OV-3 [36]): 5%; inhibition of growth at 1 µM (MCF7 [37]): 8%; inhibition of growth at 10 µM (HCT-15 [38]): 82% |
